{"source": "paper PMC11234860", "about": "(Chemical Science, 2024)", "key": {"[1]": {"biological_target": "Siglec-9 (Siglec-9d1–d3-Fc) (Homo sapiens, UniProt Q9Y336)", "sequence (Q9Y336 18-336)": "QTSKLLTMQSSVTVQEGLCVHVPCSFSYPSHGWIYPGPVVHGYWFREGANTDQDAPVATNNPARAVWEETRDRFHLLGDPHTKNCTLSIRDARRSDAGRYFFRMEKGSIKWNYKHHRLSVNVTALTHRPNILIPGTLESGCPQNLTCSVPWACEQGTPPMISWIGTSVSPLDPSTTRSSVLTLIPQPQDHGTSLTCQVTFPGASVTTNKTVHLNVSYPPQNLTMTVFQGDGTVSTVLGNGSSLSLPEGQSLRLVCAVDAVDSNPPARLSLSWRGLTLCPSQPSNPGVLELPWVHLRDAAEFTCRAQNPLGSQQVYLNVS", "test": "19F T2 CPMG filtered NMR competitive displacement assay, Siglec-9", "format": "binding", "procedure,_shortened": "(§1)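 Siglec-15 ECD (d1–d2, residues 20–263) fused to mVENUS, or Siglec-9 d1–d3 (residues 18–336) fused to human IgG1 Fc with C-terminal His6. Both transiently expressed in HEK293F and purified by Ni-NTA then SEC. Siglec-9 15 μM or Siglec-15 25 μM, with 10 equiv difluoroacetamide spy, titrated with increasing competitor equivalents. One decoupled 19F CPMG spectrum per sample (200 ms filter) at 600 MHz, 298 K, in 20 mM Tris pH 8, 300 mM NaCl, 10% D2O, with 100 μM TFA reference.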"}, "[2]": {"biological_target": "T1, Siglec-15 (Siglec-15d1–d2-mVENUS) (Homo sapiens, UniProt Q6ZMC9)", "T1 sequence (Q6ZMC9 20-263)": "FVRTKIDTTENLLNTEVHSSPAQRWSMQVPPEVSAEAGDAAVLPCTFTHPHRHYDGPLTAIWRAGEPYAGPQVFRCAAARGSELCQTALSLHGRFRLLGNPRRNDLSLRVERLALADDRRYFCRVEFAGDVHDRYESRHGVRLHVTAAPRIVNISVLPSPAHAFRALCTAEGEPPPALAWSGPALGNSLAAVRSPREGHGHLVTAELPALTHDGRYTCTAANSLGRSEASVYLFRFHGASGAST", "test": "19F T2 CPMG filtered NMR competitive displacement assay, Siglec-15", "format": "binding", "procedure,_shortened": "as §1"}, "[3]": {"conditions": "read-out: lower KD limit, semiquantitative, from displacement"}}, "note": "pKd: −log10 of the molar value.", "data": [{"substance": "6′-sialyl N-acetyl-D-lactosamine aminoethylglycoside [α2,6SLN]", "values": [{"measurement": "displacement of the spy molecule", "setting": "[1]; 320 equivalents of competitor, Siglec-9 15 μM + 10 equiv diF α2,6SLN", "value": 21, "unit": "%"}, {"measurement": "pKd", "setting": "[1]; [3]", "value": "≤ 2.52"}, {"measurement": "displacement of the spy molecule", "setting": "[2]; 300 equivalents of competitor, Siglec-15 25 μM + 10 equiv diF α2,6SLN", "value": 22, "unit": "%"}, {"measurement": "pKd", "setting": "[2]; [3]", "value": "≤ 2.30"}]}]}
